# Experimental data as given in ChEMBL document CHEMBL1141063, “Ligands with dual vitamin D3-agonistic and androgen-antagonistic activities” (Bioorg Med Chem Lett, 2005).
# Columns and labels:
# [1] = biological target: T1, Vitamin D3 receptor (Homo sapiens) (UniProt P11473); assay: Vitamin D3 agonistic activity as effective dose for HL-60 monocytic cell differentiation; assay type: functional, cell-based
# T1 sequence (whole entry): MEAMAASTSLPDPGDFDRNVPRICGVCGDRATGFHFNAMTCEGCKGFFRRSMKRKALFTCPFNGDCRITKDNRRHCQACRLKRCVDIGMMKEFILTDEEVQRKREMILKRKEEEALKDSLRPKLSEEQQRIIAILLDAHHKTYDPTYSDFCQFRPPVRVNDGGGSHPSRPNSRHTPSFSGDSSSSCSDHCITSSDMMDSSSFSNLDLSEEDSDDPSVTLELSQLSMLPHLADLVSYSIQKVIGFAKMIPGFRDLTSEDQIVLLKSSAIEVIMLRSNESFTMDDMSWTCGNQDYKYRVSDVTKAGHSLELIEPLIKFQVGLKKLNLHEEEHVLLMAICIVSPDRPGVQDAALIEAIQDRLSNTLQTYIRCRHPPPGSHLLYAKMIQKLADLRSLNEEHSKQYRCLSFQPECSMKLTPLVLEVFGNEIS
# Outline: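 HL-60 cells held in RPMI 1640 with or without test compound for three days. Cells were then mixed 1:1 (v/v) with PBS containing 0.2% NBT and 20 nM TPA and kept 20 min at 37 °C. NBT-positive cells were counted among 200–300 cells to give the ED50. Differentiation was also checked by Wright–Giemsa morphology.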
# [2] = Activity ratio of effective dose against vitamin D3 and inhibitory activity against androgen antagonistic activity; assay type: functional
# Outline: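 Ratio of ED50 for HL-60 differentiation to IC50 for SC-3 growth inhibition. HL-60: cells in RPMI 1640 with or without compound for three days, then NBT 0.2% plus TPA 20 nM in PBS (1:1) for 20 min at 37 °C; NBT-positive cells counted among 200–300. SC-3: cells in MEM, 10% FBS, 10 nM testosterone with or without compound, three days, 37 °C, 5% CO2.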
# Androgen receptor = biological target: T2, Androgen receptor (Homo sapiens, UniProt P10275); assay: Binding affinity to androgen receptor by incubation with GST-hARLBD and [3H]testosterone
# T2 sequence (P10275 whole entry): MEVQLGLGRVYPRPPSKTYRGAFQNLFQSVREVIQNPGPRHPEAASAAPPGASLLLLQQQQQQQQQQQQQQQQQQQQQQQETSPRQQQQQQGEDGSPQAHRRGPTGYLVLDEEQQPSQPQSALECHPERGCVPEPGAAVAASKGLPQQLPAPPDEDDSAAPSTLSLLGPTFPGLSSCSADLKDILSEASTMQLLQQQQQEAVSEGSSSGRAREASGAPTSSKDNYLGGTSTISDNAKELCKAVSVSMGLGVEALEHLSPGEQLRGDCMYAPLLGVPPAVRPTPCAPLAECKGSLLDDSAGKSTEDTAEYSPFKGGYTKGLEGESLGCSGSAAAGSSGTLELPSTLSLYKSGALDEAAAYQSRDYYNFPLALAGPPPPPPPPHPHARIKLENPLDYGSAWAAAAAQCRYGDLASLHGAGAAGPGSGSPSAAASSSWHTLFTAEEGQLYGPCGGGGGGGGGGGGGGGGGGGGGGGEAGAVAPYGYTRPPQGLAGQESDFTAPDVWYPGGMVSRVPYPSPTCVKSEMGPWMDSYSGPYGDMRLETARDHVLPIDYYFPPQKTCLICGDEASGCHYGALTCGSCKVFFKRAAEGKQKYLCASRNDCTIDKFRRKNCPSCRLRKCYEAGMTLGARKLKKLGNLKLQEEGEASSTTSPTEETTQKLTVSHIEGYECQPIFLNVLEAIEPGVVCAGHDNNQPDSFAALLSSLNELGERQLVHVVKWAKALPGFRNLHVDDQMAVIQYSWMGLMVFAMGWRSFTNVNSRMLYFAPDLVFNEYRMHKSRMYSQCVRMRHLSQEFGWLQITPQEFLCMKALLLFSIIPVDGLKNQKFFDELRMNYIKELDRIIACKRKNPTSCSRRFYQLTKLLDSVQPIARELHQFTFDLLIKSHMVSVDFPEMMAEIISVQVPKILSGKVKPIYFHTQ
Structure (SMILES),ED50 [1],Ratio [2],Ki (Androgen receptor)
CCC(CC)(c1ccc(O)c(C)c1)c1ccc(NCC(=O)C(C)(C)C)c(C)c1,1.5 µM,0.43,
CCC(CC)(c1ccc(NCCC(C)(C)O)c(C)c1)c1ccc(NCCC(C)(C)O)c(C)c1,0.9 µM,0.13,3.38 µM
CCC(CC)(c1ccc(NCC(O)C(C)(C)C)c(C)c1)c1ccc(NCC(O)C(C)(C)C)c(C)c1 (centres undefined),1.2 µM,1.2,
CCC(CC)(c1ccc(NCC(O)CO)c(C)c1)c1ccc(OCC(O)C(C)(C)C)c(C)c1 (centres undefined),0.052 µM,5.78,1.51 µM
CCC(CC)(c1ccc(NCC(=O)C(C)(C)C)c(C)c1)c1ccc(NCC(=O)C(C)(C)C)c(C)c1,0.45 µM,0.45,
CCC(CC)(c1ccc(OCC(O)CO)c(C)c1)c1ccc(OCC(O)C(C)(C)C)c(C)c1 (centres undefined),0.044 µM,2.31,
CCC(CC)(c1ccc(OCC(=O)C(C)(C)C)c(C)c1)c1ccc(OCC(=O)C(C)(C)C)c(C)c1,0.41 µM,0.22,
CCC(CC)(c1ccc(NCC(O)CO)c(C)c1)c1ccc(OCC(=O)C(C)(C)C)c(C)c1 (centres undefined),0.11 µM,14.5,1.17 µM
CCC(CC)(c1ccc(NCC(=O)C(C)(C)C)c(C)c1)c1ccc(OCC(=O)C(C)(C)C)c(C)c1,0.45 µM,0.38,
CCC(CC)(c1ccc(NCCC(C)(C)O)c(C)c1)c1ccc(OCC(=O)C(C)(C)C)c(C)c1,0.37 µM,0.45,2.9 µM
